Measurements reported in ChEMBL document CHEMBL4261587 (Eur J Med Chem, 2018).
pIC50: −log10 of the molar value.

Experiments:
[1] = target: Dual specificity tyrosine-phosphorylation-regulated kinase 1B (Homo sapiens, UniProt Q9Y463); assay: Inhibition of recombinant full length human Dyrk1B expressed in Baculovirus expression system using KKISGRLSPIMTEQ as substrate in presence of ATP
[2] = Half life in Sprague-Dawley rat liver microsomes at 0.5 uM by LC-MS/MS analysis; assay type: ADME, microsome
[3] = target: Serine/threonine-protein kinase pim-1 (Homo sapiens) (UniProt P11309); assay: Inhibition of recombinant human PIM1 expressed in Baculovirus expression system at 2 uM by Z'-LYTE assay
HeLa [4] = assay: Cytotoxicity against human HeLa cells assessed as cell viability at 1 uM by XTT assay; assay type: functional; details: read-out: Activity
[5] = Half life in human liver S9 fraction at 0.3 uM incubated up to 120 mins at 37 degC in presence of NADP+/UDPGA by LC-MS/MS analysis; assay type: ADME, subcellular
How it was run: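 Phase I and phase II metabolic stability was tested in S9 fraction from human liver homogenate. Samples were taken at several time points, and the remaining parent compound was quantified by LC-MS/MS to give a metabolic half-life.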

[6] = target: SRSF protein kinase 1 (Homo sapiens) (UniProt Q96SB4); assay: Inhibition of recombinant human SRPK1 expressed in Baculovirus expression system at 2 uM by Z'-LYTE assay
Chain of SRSF protein kinase 1 (Homo sapiens) (Q96SB4 whole entry): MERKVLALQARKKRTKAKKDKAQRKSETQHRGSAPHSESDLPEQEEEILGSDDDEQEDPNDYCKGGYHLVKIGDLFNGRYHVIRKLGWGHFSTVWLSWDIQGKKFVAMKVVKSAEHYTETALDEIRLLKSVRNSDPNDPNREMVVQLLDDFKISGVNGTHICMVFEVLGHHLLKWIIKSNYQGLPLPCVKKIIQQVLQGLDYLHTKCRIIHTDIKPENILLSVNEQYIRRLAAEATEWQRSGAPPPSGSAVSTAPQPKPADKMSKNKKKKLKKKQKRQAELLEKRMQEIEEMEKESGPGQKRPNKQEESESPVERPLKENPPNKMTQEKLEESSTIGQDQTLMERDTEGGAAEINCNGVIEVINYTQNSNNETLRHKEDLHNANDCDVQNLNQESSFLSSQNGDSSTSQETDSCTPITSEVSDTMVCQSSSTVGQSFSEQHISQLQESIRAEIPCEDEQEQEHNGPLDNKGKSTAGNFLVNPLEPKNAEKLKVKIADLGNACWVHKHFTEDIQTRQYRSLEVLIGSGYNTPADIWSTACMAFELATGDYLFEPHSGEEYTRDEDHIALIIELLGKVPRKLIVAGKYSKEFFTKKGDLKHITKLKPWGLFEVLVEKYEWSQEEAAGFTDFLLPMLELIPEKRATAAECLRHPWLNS

HeLa [7] = assay: Cytotoxicity against human HeLa cells assessed as cell viability at 3 uM by XTT assay; assay type: functional; details: read-out: Activity
[8] = target: T1, Serine/threonine-protein kinase haspin (Homo sapiens) (UniProt Q8TF76); assay: Inhibition of recombinant human Haspin expressed in Baculovirus expression system at 2 uM by Adapta assay
T1 sequence (whole entry): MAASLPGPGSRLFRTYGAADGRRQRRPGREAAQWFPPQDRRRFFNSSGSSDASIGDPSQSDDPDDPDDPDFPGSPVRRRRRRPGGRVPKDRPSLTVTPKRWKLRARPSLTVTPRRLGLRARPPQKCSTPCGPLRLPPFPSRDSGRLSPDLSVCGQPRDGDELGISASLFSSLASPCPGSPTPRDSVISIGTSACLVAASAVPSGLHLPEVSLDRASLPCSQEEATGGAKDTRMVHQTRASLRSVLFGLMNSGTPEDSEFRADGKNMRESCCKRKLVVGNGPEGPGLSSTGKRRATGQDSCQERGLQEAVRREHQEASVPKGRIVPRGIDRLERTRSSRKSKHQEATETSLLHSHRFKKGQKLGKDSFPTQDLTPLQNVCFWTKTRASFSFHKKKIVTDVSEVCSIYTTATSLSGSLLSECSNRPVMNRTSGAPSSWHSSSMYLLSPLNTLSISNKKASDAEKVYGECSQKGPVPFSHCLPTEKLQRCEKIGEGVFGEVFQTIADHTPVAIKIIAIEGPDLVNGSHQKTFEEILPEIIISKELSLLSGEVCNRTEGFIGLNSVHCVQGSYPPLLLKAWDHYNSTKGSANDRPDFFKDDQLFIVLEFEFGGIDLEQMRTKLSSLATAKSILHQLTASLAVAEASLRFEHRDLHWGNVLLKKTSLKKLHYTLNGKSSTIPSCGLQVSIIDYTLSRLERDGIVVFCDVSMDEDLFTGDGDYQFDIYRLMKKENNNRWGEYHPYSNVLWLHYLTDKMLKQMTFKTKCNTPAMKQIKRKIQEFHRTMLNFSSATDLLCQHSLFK

[9] = target: Casein kinase I isoform delta (Homo sapiens) (UniProt P48730); assay: Inhibition of recombinant human CK1delta expressed in Baculovirus expression system at 2 uM by Z'-LYTE assay
[10] = target: T2, Dual specificity tyrosine-phosphorylation-regulated kinase 2 (Homo sapiens, UniProt Q92630); assay: Inhibition of recombinant human Dyrk2 (unknown origin) at 2 uM by Lantha-screen assay
T2 sequence (Q92630 whole entry): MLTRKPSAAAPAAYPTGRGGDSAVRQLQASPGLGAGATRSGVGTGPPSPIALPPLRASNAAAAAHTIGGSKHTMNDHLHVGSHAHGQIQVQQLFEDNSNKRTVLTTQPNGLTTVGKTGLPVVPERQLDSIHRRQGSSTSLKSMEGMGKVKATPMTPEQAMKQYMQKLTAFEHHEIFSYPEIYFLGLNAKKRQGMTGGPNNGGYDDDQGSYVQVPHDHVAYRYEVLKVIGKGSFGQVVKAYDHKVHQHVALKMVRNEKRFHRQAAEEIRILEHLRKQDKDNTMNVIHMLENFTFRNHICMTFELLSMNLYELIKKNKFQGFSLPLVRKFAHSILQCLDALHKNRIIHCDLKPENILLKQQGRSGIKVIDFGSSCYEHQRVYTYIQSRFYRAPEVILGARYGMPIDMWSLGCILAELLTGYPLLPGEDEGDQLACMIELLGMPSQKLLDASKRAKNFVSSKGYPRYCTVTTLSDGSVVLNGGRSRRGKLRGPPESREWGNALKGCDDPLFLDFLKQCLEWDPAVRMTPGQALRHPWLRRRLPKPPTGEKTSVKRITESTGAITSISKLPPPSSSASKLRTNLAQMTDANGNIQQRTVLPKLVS

[11] = target: T3, Dual specificity tyrosine-phosphorylation-regulated kinase 1A (Homo sapiens, UniProt Q13627); assay: Inhibition of recombinant full length human Dyrk1A expressed in Baculovirus expression system using KKISGRLSPIMTEQ as substrate in presence of ATP
[12] = target: T4, Serine/threonine-protein kinase 17A (Homo sapiens) (UniProt Q9UEE5); assay: Inhibition of recombinant human STK17A expressed in Baculovirus expression system at 2 uM by Lantha-Screen assay
T4 sequence (whole entry): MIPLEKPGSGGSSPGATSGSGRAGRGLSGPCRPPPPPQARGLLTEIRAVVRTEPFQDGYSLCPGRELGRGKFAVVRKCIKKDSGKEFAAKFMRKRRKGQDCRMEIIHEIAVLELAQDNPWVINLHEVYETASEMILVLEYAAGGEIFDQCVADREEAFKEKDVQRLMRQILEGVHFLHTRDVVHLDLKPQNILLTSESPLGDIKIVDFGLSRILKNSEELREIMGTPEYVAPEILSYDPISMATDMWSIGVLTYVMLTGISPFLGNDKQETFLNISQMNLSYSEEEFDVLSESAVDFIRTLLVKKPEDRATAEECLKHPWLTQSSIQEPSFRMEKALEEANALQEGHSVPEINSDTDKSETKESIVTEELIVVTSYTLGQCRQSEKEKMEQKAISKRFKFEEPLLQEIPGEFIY

[13] = target: T3, Dual specificity tyrosine-phosphorylation-regulated kinase 1A; assay: Inhibition of recombinant human Dyrk1A expressed in Baculovirus expression system by Z'-LYTE assay
[14] = target: Homeodomain-interacting protein kinase 1 (Homo sapiens) (UniProt Q86Z02); assay: Inhibition of recombinant human HIPK1 expressed in Baculovirus expression system at 2 uM by Z'-LYTE assay
Chain of Homeodomain-interacting protein kinase 1 (Homo sapiens) (Q86Z02 whole entry, looked up): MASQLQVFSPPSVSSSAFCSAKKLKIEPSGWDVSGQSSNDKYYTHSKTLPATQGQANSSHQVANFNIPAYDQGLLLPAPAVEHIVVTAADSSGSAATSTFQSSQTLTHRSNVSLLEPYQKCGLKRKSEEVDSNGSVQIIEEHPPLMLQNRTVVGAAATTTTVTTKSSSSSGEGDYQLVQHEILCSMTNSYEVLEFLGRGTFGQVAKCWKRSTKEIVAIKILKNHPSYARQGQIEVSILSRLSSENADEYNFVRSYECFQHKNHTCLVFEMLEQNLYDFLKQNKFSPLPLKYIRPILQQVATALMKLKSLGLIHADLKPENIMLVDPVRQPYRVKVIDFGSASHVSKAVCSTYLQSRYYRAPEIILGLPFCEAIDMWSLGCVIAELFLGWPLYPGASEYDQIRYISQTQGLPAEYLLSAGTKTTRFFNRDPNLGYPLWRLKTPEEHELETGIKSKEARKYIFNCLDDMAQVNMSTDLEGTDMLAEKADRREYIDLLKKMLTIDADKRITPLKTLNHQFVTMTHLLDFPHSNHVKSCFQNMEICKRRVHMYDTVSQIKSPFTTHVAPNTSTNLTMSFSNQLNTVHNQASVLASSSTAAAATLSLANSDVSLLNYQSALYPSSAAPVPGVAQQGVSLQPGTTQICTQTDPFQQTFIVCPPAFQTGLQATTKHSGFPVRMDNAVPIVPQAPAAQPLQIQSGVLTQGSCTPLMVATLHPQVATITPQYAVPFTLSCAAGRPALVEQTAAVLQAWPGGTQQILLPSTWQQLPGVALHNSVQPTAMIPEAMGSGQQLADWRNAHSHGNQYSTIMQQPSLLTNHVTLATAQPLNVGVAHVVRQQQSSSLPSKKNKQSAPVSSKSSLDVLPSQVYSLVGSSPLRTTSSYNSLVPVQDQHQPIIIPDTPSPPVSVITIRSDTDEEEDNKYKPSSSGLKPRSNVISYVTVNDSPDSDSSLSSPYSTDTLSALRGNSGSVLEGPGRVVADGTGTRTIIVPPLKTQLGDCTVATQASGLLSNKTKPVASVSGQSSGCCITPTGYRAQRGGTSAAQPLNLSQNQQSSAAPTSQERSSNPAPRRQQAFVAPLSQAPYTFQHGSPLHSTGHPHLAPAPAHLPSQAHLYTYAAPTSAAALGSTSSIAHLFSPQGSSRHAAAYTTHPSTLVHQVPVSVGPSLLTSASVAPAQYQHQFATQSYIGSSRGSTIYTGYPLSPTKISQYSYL

[15] = target: T3, Dual specificity tyrosine-phosphorylation-regulated kinase 1A; assay: Inhibition of recombinant human Dyrk1A expressed in Baculovirus expression system at 2 uM by Z'-LYTE assay
[16] = target: BDNF/NT-3 growth factors receptor (Homo sapiens) (UniProt Q16620); assay: Inhibition of recombinant human TRKB expressed in Baculovirus expression system at 2 uM by Z'-LYTE assay
Chain of BDNF/NT-3 growth factors receptor (Homo sapiens) (Q16620 32-822 limits assumed): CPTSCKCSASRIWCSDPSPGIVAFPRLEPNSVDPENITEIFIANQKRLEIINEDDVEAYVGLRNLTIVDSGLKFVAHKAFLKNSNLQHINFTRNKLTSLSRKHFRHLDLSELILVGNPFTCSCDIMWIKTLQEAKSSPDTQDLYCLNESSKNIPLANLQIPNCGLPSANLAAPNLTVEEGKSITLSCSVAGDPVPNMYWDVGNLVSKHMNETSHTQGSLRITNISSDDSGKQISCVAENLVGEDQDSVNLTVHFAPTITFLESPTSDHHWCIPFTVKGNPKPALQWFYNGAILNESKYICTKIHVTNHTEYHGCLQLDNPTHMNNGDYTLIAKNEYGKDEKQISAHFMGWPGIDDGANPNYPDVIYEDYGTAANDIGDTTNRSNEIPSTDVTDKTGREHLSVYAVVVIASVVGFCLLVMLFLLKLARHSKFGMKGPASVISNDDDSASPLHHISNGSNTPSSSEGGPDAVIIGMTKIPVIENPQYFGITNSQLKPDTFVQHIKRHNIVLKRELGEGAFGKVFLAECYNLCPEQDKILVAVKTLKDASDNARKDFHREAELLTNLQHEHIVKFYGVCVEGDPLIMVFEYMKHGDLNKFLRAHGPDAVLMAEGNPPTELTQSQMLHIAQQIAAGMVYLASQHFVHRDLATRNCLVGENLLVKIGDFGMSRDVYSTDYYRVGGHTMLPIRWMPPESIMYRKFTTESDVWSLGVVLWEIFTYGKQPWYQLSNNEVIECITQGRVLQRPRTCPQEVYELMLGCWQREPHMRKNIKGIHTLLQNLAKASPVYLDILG

[17] = target: Myosin light chain kinase 2, skeletal/cardiac muscle (Homo sapiens) (UniProt Q9H1R3); assay: Inhibition of recombinant human MLCK2 expressed in Baculovirus expression system at 2 uM by Lantha-screen assay
Chain of Myosin light chain kinase 2, skeletal/cardiac muscle (Homo sapiens) (Q9H1R3 whole entry): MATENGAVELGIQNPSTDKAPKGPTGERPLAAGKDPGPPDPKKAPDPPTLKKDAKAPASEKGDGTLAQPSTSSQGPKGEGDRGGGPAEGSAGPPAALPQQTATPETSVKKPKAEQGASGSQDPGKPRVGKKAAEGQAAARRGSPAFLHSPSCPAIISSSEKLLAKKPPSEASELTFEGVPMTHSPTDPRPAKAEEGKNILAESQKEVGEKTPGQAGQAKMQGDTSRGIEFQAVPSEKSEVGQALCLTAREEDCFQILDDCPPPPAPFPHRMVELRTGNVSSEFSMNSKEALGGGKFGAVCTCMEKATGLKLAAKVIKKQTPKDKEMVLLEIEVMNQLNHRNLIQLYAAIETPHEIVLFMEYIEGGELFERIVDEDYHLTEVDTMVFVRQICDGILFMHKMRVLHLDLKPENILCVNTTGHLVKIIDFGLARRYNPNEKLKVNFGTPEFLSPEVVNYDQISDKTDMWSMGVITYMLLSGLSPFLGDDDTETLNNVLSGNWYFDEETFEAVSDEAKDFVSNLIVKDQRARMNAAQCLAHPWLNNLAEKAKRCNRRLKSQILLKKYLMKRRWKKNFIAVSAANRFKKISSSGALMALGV

HeLa [18] = assay: Cytotoxicity against human HeLa cells assessed as cell viability at 10 uM by XTT assay; assay type: functional; details: read-out: Activity
[19] = target: T5, Serine/threonine-protein kinase haspin (Homo sapiens, UniProt Q8TF76); assay: Inhibition of recombinant human Haspin expressed in Baculovirus expression system by Adapta assay
T5 sequence (Q8TF76 whole entry): T1 sequence (whole entry)

[20] = target: Dual specificity protein kinase CLK1 (Homo sapiens, UniProt P49759); assay: Inhibition of recombinant human Clk1 expressed in Escherichia coli at 2 uM by Z'-LYTE assay
[21] = target: T3, Dual specificity tyrosine-phosphorylation-regulated kinase 1A; assay: Inhibition of Dyrk1A in human HeLa cells transfected with GFP-SF3b1-NT assessed as decrease in SF3B1 phosphorylation at Thr434 after 18 hrs by Western blot analysis; assay type: cell-based
How it was run: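 HeLa cells were transiently transfected with a GFP-SF3b1 expression vector, then treated with compound. Read-out was phosphorylation of SF3b1 at Thr434, which serves as a marker of endogenous Dyrk1A activity in the cell.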

[22] = target: Dual specificity protein kinase CLK2 (Homo sapiens) (UniProt P49760); assay: Inhibition of recombinant human Clk2 expressed in Baculovirus expression system at 2 uM by Z'-LYTE assay
Chain of Dual specificity protein kinase CLK2 (Homo sapiens) (P49760 whole entry, looked up): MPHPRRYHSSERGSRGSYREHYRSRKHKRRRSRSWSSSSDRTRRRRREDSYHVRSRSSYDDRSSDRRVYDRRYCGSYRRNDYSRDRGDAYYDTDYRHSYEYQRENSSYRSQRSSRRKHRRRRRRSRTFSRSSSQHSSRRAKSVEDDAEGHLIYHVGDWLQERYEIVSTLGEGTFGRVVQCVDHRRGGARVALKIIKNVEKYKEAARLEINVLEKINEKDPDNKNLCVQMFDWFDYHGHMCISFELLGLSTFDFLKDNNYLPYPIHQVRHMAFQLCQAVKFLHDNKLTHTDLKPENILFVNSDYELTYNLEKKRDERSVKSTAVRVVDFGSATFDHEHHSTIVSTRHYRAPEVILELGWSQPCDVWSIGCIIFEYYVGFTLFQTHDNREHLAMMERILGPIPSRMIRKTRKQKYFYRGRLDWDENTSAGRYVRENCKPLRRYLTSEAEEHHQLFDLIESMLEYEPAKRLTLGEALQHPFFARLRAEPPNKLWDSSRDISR

[23] = target: Cyclin-dependent kinase 5/CDK5 activator 1 (Homo sapiens) (UniProt Q00535+Q15078); assay: Inhibition of recombinant human CDK5/p25 expressed in baculovirus expression system at 2 uM by Z'-LYTE assay
Chain of Cyclin-dependent kinase 5/CDK5 activator 1 (Homo sapiens) (Q00535 whole entry): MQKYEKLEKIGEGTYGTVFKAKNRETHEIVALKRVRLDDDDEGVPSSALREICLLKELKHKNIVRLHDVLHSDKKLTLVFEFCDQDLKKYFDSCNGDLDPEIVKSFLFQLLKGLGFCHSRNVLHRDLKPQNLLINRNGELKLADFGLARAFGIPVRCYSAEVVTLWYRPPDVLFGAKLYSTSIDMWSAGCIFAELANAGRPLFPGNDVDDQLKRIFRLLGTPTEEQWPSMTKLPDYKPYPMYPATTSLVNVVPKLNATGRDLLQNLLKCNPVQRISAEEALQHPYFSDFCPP
Chain of Cyclin-dependent kinase 5/CDK5 activator 1 (Homo sapiens) (Q15078 99-307 partner limits assumed): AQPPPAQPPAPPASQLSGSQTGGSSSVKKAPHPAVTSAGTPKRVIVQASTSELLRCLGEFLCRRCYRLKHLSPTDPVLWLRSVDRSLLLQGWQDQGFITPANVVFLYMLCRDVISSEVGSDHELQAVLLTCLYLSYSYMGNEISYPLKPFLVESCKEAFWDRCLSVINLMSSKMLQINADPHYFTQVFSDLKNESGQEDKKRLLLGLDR

HeLa [24] = assay: Cytotoxicity against human HeLa cells after 72 hrs by CellTiter-Blue assay; assay type: functional, cell-based
HeLa [25] = assay: Cytotoxicity against human HeLa cells after 5 days by MTT assay; assay type: functional, cell-based; details: 120 h

Chain of Dual specificity tyrosine-phosphorylation-regulated kinase 1B (Q9Y463 whole entry): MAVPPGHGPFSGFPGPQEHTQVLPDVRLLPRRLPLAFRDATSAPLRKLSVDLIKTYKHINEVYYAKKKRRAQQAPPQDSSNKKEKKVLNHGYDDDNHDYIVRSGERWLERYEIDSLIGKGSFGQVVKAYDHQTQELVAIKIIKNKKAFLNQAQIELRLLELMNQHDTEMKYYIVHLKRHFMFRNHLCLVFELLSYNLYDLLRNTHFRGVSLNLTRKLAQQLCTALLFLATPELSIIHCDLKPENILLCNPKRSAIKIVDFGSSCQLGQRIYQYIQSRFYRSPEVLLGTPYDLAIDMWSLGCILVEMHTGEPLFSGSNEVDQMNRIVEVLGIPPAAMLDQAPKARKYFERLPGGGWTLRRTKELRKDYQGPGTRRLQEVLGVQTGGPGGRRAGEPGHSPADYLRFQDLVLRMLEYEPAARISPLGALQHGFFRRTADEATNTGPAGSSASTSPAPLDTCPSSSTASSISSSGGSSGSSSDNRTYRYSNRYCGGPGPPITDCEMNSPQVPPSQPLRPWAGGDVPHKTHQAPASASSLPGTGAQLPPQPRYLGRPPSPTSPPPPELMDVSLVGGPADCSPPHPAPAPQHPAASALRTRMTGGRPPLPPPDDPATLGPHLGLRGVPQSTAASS

## Nc1cncc(-c2cc(-c3cccnc3)cs2)c1
[1]
  pIC50: 6.81

## c1cncc(-c2cc(-c3cncs3)cs2)c1
[2]
  half-life at 0.5 µM: 27 min

## O=C(Cc1ccc(F)cc1)Nc1cncc(-c2cc(-c3cccnc3)cs2)c1
[3]
  inhibition: 8%
HeLa [4]
  viability at 1 µM: 99%
[5]
  half-life at 0.3 µM: 118 min
[6]
  inhibition: 2%
HeLa [7]
  viability at 3 µM: 97%
[8]
  inhibition: 95%
[9]
  inhibition: 4%
[10]
  inhibition at 2 µM: 40%
[11]
  pIC50: 7.84
[12]
  inhibition: 60%
[13]
  pIC50: 7.84
[14]
  inhibition: 0%
[1]
  pIC50: 6.42
[15]
  inhibition: 87%
[16]
  inhibition: 10%
[17]
  inhibition: 9.8%
HeLa [18]
  viability at 10 µM: 88%
[19]
  pIC50: 7.44
[20]
  inhibition at 2 µM: 40%
[21]
  pIC50: 7.10
[22]
  inhibition: 19%
[23]
  inhibition: 0%

## Nc1cncc(-c2csc(-c3cccnc3)c2)c1
[1]
  pIC50: 6.89

## Oc1ccc(-c2nc3ccc4[nH]ncc4c3c3c2CCCC3)c(F)c1
HeLa [24]
  pIC50: 5.32

## O=C(Nc1cncc(-c2cc(-c3cccnc3)cs2)c1)c1c(F)cc(F)cc1F
[5]
  half-life at 0.3 µM: 123 min
[1]
  pIC50: 6.53

## C[C@]12CC[C@H]3[C@@H](CCC4=CC(=O)CC[C@@]43C)[C@@H]1CC[C@@H]2O [TESTOSTERONE]
[5]
  half-life at 0.3 µM: 8.5 min

## CN[C@@H]1C[C@H]2O[C@@](C)([C@@H]1OC)n1c3ccccc3c3c4c(c5c6ccccc6n2c5c31)C(=O)NC4 [STAUROSPORINE]
HeLa [4]
  viability at 1 µM: 33%

## COc1ccc2c(c1)[nH]c1c(C)nccc12 [HARMINE]
HeLa [25]
  pIC50: 5.10

## O=C(Cc1ccccc1)Nc1cncc(-c2cc(-c3cccnc3)cs2)c1
[1]
  pIC50: 6.49

## Nc1ccc(-c2cc(-c3cccnc3)cs2)cn1
[1]
  pIC50: 6.60
